ChEMBL document CHEMBL5370639, “Structure-Based Lead Optimization of Enterovirus D68 2A Protease Inhibitors” (J Med Chem, 2023)
pEC50, pIC50, pKi: −log10 of the molar value.

What was measured:
[1] = tested on: enterovirus D68; experiment: Antiviral activity against enterovirus D68 US/MO/14-18947 infected in human RD cells assessed as reduction in virus plaque formation measured after 3 days by neutral red staining assay; assay type: functional, organism-based; details: Enterovirus D, US/MO/14-18947, RD, 72 h
How it was run: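 RD cells infected with virus in DMEM/2% FBS/30 mM MgCl2 for at least 1 h at 33 °C, then given compound under a 1.2% avicel microcrystalline cellulose overlay. Cells stained after 3 days and plaques counted. EC50 from curve fitting; mean ± SD of two repeats.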

[2] = Inhibition of Enterovirus D68 US/KY/14-18953 2A protease expressed in Escherichia coli BL21(DE3) using Dabcyl-KIRIVNT/GPGEGGE-Edans as substrate incubated for 2 hrs by FRET assay
[3] = tested on: enterovirus D68; experiment: Antiviral activity against enterovirus D68 US/IL/14-18956 infected in human RD cells assessed as reduction in virus induced cytopathic effect by neutral red staining based CPE assay; assay type: functional, organism-based; details: Enterovirus D, US/IL/14-18956, RD
How it was run: (§1)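 RD cells were seeded overnight to about 90% confluency and washed with PBS containing Ca/Mg. They were infected with virus in DMEM with 2% FBS and 30 mM MgCl2 for at least 1 h at 33 °C in 5% CO2, then compound was added. Viability was read by neutral red staining (66 μg/mL, 2 h) at A540. EC50 was taken from dose-response curve fits.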

[4] = biological target: Cytochrome P450 2D6 (Homo sapiens, UniProt P10635); experiment: Inhibition of CYP2D6 (unknown origin); assay type: ADME
Cytochrome P450 2D6, sequence (P10635 whole entry): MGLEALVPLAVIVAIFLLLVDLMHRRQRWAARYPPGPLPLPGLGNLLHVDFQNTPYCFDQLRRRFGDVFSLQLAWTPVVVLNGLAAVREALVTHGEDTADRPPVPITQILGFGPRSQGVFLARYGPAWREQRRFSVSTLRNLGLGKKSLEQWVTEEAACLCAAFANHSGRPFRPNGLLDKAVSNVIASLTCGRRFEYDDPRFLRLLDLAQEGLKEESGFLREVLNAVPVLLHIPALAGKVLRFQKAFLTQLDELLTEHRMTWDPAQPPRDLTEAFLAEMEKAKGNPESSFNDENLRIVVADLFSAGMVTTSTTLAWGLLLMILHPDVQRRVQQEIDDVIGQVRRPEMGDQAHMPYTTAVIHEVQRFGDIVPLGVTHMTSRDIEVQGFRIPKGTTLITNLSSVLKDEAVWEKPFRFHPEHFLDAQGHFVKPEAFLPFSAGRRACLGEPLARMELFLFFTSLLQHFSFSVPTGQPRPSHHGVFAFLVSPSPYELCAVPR

[5] = Toxicity in BALB/c mouse assessed as change in body weight at 100 mg/kg, ip administered on day 1 and followed by 200 mg/kg, ip on day 3, 300 mg/kg, ip on day 7, 400 mg/kg, ip on day 12 measured after 16 days of initial dose; assay type: organism-based; details: in vivo, 384 h, time 16 day
How it was run: (§2)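 Three female BALB/c mice of about 19 g each received i.p. doses in corn oil with 10% DMSO, escalating in the same animals. They were given 100 mg/kg first, then 200, 300 and 400 mg/kg on days 1, 3, 7 and 12, with time for elimination between doses. Body weight and general health were monitored throughout the study.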

[6] = tested on: enterovirus D68; experiment: Antiviral activity against enterovirus D68 US/IL/14-18952 infected in human RD cells assessed as reduction in virus induced cytopathic effect by neutral red staining based CPE assay; assay type: functional, organism-based; details: Enterovirus D, US/IL/14-18952, RD; how it was run: as §1
[7] = Toxicity in BALB/c mouse assessed as survival at 100 mg/kg, ip administered on day 1 and followed by 200 mg/kg, ip on day 3, 300 mg/kg, ip on day 7, 400 mg/kg, ip on day 12 measured after 16 days of initial dose; assay type: organism-based; details: in vivo, 1000 mg/kg, 384 h, time 16 day; how it was run: as §2
[8] = tested on: enterovirus D68; experiment: Antiviral activity against enterovirus D68 US/KY/14-18953 infected in human RD cells assessed as reduction in virus induced cytopathic effect by neutral red staining based CPE assay; assay type: functional, organism-based; details: Enterovirus D, US/KY/14-18953, RD; how it was run: as §1
[9] = Cytotoxicity against human RD cells assessed as reduction in cell viability by neutral red staining based CPE assay; assay type: toxicity; details: RD cells
How it was run: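 Uninfected RD cells, grown overnight to ~90% confluency, treated with compound under otherwise the same handling as the antiviral assay. Viability by neutral red uptake (66 μg/mL, 2 h, absorbance 540 nm). CC50 from best-fit dose-response curve; mean ± SD of two independent experiments, three repeats each.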

[10] = Toxicity in BALB/c mouse assessed as mortality at 100 mg/kg, ip administered on day 1 and followed by 200 mg/kg, ip on day 3, 300 mg/kg, ip on day 7, 400 mg/kg, ip on day 12 measured after 16 days of initial dose; assay type: organism-based; details: in vivo, 384 h, time 16 day; how it was run: as §2
[11] = Binding affinity to Enterovirus D68 US/KY/14-18953 2A protease expressed in Escherichia coli BL21(DE3) assessed as inhibition constant using Dabcyl-KIRIVNT/GPGEGGE-Edans as substrate incubated for 2 hrs by FRET assay
How it was run: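 Progression-curve kinetics: FRET substrate at 40 μM final in 50 mM Tris pH 7.0, 100 mM NaCl, 2 mM DTT, 10% glycerol with varying inhibitor; reaction started by adding 2Apro to 0.4 μM final. Fluorescence (ex 360/40, em 460/40 nm) read every 71 s for 2 h at 30 °C. Curves fitted by the Morrison equation or an earlier-described equation.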

[12] = tested on: enterovirus D68; experiment: Antiviral activity against enterovirus D68 US/MO/14-18949 infected in human RD cells assessed as reduction in virus induced cytopathic effect by neutral red staining based CPE assay; assay type: functional, organism-based; details: Enterovirus D, US/MO/14-18949, RD; how it was run: as §1
[13] = biological target: T1, Cytochrome P450 1A2 (Homo sapiens, UniProt P05177); experiment: Inhibition of CYP1A2 (unknown origin); assay type: ADME
T1 sequence (P05177 whole entry): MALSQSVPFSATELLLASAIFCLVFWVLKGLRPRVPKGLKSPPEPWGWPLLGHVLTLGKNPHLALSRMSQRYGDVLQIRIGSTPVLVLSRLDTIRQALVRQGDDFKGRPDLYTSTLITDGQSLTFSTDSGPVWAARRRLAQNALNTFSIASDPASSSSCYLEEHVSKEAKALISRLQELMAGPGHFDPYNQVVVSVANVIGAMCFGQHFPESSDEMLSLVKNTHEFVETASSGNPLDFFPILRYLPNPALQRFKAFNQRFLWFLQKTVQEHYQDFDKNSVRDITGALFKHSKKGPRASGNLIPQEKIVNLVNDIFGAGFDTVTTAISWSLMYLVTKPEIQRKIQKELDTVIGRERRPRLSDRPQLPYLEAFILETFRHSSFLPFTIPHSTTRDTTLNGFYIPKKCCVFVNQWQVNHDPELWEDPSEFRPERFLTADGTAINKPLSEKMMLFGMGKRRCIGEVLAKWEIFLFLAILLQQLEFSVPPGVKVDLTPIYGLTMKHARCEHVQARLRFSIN

[14] = biological target: Cytochrome P450 3A (Homo sapiens, UniProt P08684+P20815+Q9HB55+P24462); experiment: Inhibition of CYP3A (unknown origin); assay type: ADME, protein assay
[15] = biological target: Cytochrome P450 2C19 (Homo sapiens, UniProt P33261); experiment: Inhibition of CYP2C19 (unknown origin); assay type: ADME
Cytochrome P450 2C19, sequence (P33261 whole entry): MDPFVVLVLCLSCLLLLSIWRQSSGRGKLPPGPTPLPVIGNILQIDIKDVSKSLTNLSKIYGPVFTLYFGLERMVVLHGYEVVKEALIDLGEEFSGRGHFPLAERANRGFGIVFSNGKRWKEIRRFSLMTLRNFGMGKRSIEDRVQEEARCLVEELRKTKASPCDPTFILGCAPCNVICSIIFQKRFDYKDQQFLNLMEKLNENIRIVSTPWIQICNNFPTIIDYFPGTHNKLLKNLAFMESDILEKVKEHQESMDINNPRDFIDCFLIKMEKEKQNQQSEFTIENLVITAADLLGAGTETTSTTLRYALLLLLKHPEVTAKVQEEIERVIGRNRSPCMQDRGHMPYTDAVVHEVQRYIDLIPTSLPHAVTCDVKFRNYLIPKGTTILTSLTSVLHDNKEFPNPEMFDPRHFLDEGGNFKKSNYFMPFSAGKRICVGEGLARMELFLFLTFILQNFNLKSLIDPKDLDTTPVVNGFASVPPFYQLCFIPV

[16] = biological target: Cytochrome P450 2C9 (Homo sapiens, UniProt P11712); experiment: Inhibition of CYP2C9 (unknown origin); assay type: ADME
Cytochrome P450 2C9, sequence (P11712 whole entry): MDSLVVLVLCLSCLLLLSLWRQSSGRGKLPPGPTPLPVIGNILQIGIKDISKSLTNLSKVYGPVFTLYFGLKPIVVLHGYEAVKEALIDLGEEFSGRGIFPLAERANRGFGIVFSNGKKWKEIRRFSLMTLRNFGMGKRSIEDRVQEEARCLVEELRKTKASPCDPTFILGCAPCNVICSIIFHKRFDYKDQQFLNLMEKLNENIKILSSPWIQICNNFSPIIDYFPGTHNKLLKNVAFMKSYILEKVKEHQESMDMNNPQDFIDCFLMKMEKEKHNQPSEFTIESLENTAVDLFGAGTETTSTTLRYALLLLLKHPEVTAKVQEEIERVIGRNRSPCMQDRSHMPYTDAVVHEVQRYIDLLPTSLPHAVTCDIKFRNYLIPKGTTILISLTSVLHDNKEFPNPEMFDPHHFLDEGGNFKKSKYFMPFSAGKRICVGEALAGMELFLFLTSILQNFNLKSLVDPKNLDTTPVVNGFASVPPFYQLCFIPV

[17] = tested on: enterovirus D68; experiment: Antiviral activity against enterovirus D68 US/MO/14-18947 infected in human RD cells assessed as reduction in virus induced cytopathic effect by neutral red staining based CPE assay; assay type: functional, organism-based; details: Enterovirus D, US/MO/14-18947, RD
How it was run: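 RD cells seeded overnight to ~90% confluency, washed with PBS containing Mg/Ca, infected with virus in DMEM/2% FBS/30 mM MgCl2 for at least 1 h at 33 °C, then compound added. Cells stained with 66 μg/mL neutral red for 2 h; uptake read at 540 nm. EC50 from dose-response fit; mean ± SD of two independent experiments, three repeats each.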

## CC(C)(C)[C@H](NC(=O)CC12CC3CC(CC(C3)C1)C2)C(=O)N1C[C@@H]2CCC[C@@H]2[C@H]1C(=O)N[C@H](C(=O)C(=O)NC1CC1)C1CCCCC1
[1]
  pEC50: 7.80
[2]
  pIC50: 7.05
[3]
  pEC50: 6.61
[4]
  pIC50: < 4.30
[5]
  Activity: Non-Toxic
[6]
  pEC50: 6.57
[7]
  Activity: Non-Toxic
[8]
  pEC50: 7.33
[9]
  CC50: > 150000 nM
[10]
  Activity: Non-Toxic
[11]
  pKi: 7.29
[12]
  pEC50: 7.00
[13]
  pIC50: < 4.30
[14]
  IC50: 570 nM
[15]
  pIC50: < 4.30
[16]
  pIC50: < 4.30
[17]
  pEC50: 6.89
